Assay results published in PubChem BioAssay AID561 (The Scripps Research Institute Molecular Screening Center, 2006).
Hit rate of the full screen: of about 65,000 compounds, about 280 (0.43%) were called active.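 The calls were made as follows: active = inhibition above the mean of all tested compounds plus 3 SD (cut at about 52% in these data); inactive = the rest.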 Only a selection was taken, and actives are over-represented in it overall.

These molecules were tested against Nuclear receptor ROR-alpha (Homo sapiens) (UniProt P35398) (assay: suppression of basal RORA-driven reporter transcription – cell-based, luminescence, primary screen (AID 561)). Details: CHO-K1 Gal4-RORA LBD luciferase reporter, at 10 µM, active compounds read high.
Nuclear receptor ROR-alpha (Homo sapiens), sequence (P35398 whole entry, looked up, the tested form may be a part): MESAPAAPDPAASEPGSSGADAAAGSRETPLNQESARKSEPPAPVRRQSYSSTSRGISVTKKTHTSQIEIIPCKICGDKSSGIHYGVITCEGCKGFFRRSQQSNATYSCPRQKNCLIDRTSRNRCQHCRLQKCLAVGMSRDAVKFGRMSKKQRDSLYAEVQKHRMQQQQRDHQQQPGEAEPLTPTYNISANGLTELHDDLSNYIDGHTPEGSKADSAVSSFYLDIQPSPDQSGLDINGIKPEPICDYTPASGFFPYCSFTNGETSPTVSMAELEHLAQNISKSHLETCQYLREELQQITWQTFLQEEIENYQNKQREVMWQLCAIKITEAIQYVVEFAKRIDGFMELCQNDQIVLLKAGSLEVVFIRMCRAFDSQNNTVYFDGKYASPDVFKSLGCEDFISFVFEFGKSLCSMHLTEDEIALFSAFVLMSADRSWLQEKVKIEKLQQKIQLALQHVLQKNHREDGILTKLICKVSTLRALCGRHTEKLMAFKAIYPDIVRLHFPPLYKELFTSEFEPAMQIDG
Procedure, shortened: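 Test system: CHO-K1 cells with Gal4-hRORA LBD fusion and pG5-luc reporter / Compound: single concentration per compound, 10 µM final / Schedule: 20 h compound treatment, 37 °C / Signal: luminescence from basal luciferase reporter expression / Read-out: % inhibition / Control set: mock-transfected cells as 100%, +RORA DMSO cells as 0% / Replicates: tested once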

inhibition, inactive:
Fc1c(F)c(C(F)(F)F)c(F)c(F)c1N1CCN(c2ccc3nnc(C(F)(F)F)n3n2)CC1 6.9%
COc1cc(-n2c(C)nc3cc(C(=O)NCc4ccco4)ccc32)cc(OC)c1OC -5.4%
COc1ccccc1C1/C(=C(/O)c2ccc(C)cc2)C(=O)C(=O)N1Cc1ccco1 (stereo unspecified) -17.5%
CC(=O)Nc1ccn(Cc2c(F)cccc2Cl)n1 -27.2%
Oc1ccc(Cl)cc1/C=N/c1nc2ccccc2[nH]1 -51.7%
CC1CCCN(Cc2nc3c(c(=O)n(C)c(=O)n3C)n2CC(=O)c2ccccc2)C1 (stereo unspecified) -31.2%
O=C(CNC(=O)c1ccco1)OCC(=O)c1ccccc1 10.7%
COc1ccc(Nc2oc(-c3ccccc3Cl)nc2C#N)cc1 -98.6%
CC(C)n1c(SCC(=O)Nc2ccccc2N2CCCCC2)nc2c1c(=O)n(C)c(=O)n2C 18.7%
CCCc1[nH]nc2c1C(c1ccc(OC)c(Cn3nc(C)c(Br)c3C)c1)C(C#N)=C(N)O2 (stereo unspecified) 27.5%
COc1ccccc1CNC(=O)C1CCCN(S(=O)(=O)c2cccc3cccnc23)C1 (stereo unspecified) 5.2%
COC(=O)C(C)C1Sc2ccccc2NC1=O (stereo unspecified) 13.2%
O=C(C1CCN(c2nnc(-n3cccc3)s2)CC1)N1CCc2ccccc2C1 8.1%
Cc1cccc(OCc2nnc(SCc3nc4cc(C(F)(F)F)ccc4c(=O)[nH]3)o2)c1 16.5%
COc1cccc(C2/C(=C(/O)c3ccncc3)C(=O)C(=O)N2CCCN(C)C)c1 (stereo unspecified) 17%
OC(COc1ccc2ccccc2c1)CN1CCOCC1 (stereo unspecified) -16.8%
O=C(Cn1c(-c2cncs2)nc2ccccc21)NC1CCCC1 19.7%
COc1ccc(N=Cc2c(O)[nH]c3ccccc23)cc1OC -55.7%
COc1ccc(OCc2cccc(C(=O)N3CCCC3)c2)cc1 -8.9%
COC(=O)Nc1ncc(CN2C(=O)c3ccccc3C2=O)s1 19.5%
CCOc1cc(C(=S)N2CCOCC2)ccc1O 8.5%
Fc1ccccc1OCCSc1nc2ccccc2o1 -26.2%
CC(C)(C)c1ccc(C(=O)CSc2ncn[nH]2)cc1 -54.2%
O=C(Nc1ccc(Cl)cn1)c1cnn2cccnc12 -62%
COC(=O)c1ccc(C2NC(=O)NC(C)=C2C(=O)N(C)C)cc1 (stereo unspecified) 29.5%
O=C(CC1NCCNC1=O)Nc1ccc(Oc2ccccc2)cc1 (stereo unspecified) -7.9%
CC(C)c1ccc(NC(=O)NC2CCCCC2)cc1 -85.1%
COCn1c(COc2ccccc2)nc2ccccc21 -53.4%
CC(=O)c1cnc(Nc2nc(C)c3cc(C)ccc3n2)nc1C 26.5%
Cc1cc(C(=O)OCC(=O)NCc2ccco2)c(C)n1-c1ccccc1 -61.4%
CSc1ccc(NC(=O)N2CC(C)OC(C)C2)cc1 (stereo unspecified) 9.2%
COc1cccc(N2CCN(C(=O)C3CCCN(S(=O)(=O)c4cnc[nH]4)C3)CC2)c1 (stereo unspecified) 4.9%
Cc1ccc(Oc2nc3ccccc3n3c(C)nnc23)cc1 -9.5%
Cc1nc2ccc(S(=O)(=O)NCC(=O)NCCN3CCCCC3C)cc2s1 (stereo unspecified) 6.1%
N#Cc1nc(Cc2ccccc2)oc1NCCc1ccccc1 -54.1%
CCOC(=O)c1nc(-c2ccc3c(c2)OCO3)[nH]c1C -66.7%
CC(=O)Nc1ccc(-c2cn3cccnc3n2)cc1 -27%
Cc1ccccc1CSc1nnc(-c2cccnc2)n1N 7.1%
COC(=O)c1sc(NC(=O)c2csc3c2CCCC3)nc1C -33.7%
COc1cc(C(=O)Nc2oc(-c3ccccc3)c(-c3ccccc3)c2C#N)cc(OC)c1OC -14.1%
Cc1noc(C)c1COC(=O)Cn1c(C)nc2ccccc21 -0.6%
COC(=O)c1ccc(NC(=O)c2ccco2)cc1 -77.4%
CC(C)Cc1cc(C(=O)NCCc2ccccc2)no1 -23.2%
CCC(=O)Oc1cccc(C(=O)Nc2ccc(-c3nnc(-c4ccco4)o3)cc2)c1 -112%
CCN(CC)S(=O)(=O)c1cc(C(=O)Nc2ccccn2)ccc1C -59.6%
CNC(=O)CN1C(=O)c2ccccc2S1(=O)=O -15%
COc1ccc(-n2ncc3c(N4CCCc5ccccc54)ncnc32)cc1 -50.2%
Cn1nnc2cc(C(=O)NCCC3=CCCCC3)ccc21 -18%
O=c1cc(-c2ccccc2)nc(N2CCCCC2)[nH]1 -0.2%
O=C(CCC(=O)c1cccs1)NCc1ccccc1 2.2%
O=C(O)C1OC(C(=O)O)C2C1C(F)(F)C2(F)F (stereo unspecified) 1.7%
O=C(Cc1c(F)cccc1Cl)N1CCN(C(=O)c2ccco2)CC1 14.5%
O=c1[nH]c(-c2ccccc2)c(-c2ccccc2)[nH]1 23.5%
C=CCn1c(C(C)NC(=O)CC)nc2ccccc21 (stereo unspecified) -12.3%
COCCCN(C(=O)Cn1ncc2c(=O)oc3ccc(C)cc3c21)C(C)c1ccncc1 (stereo unspecified) -5.6%
COc1ccc(C(=O)CSc2nnc(COc3ccccc3)n2Cc2ccco2)cc1 -7.7%
CCC1(C)Cc2c(sc3nc4n(c(=O)c23)CCCS4)CO1 (stereo unspecified) -15.7%
CCC(=O)NC(=Nc1nc2ccccc2s1)NC(=O)CC -48.7%
Cc1cc2nc(-c3ccc(NC(=O)c4cccnc4)cc3)oc2cc1C -71.6%
O=C(Cc1ccccc1)n1nc(-c2ccccc2)nc1NCc1ccco1 -8%
COc1ccc(OC)c(CN2C(=O)CCC2(C)C(=O)NC2CCCCCC2)c1 (stereo unspecified) 5.2%
Cc1ccnc(N2CCCC(C(=O)Nc3cc(F)ccc3C)C2)n1 (stereo unspecified) 5.7%
C(=C\c1ccccc1)/CSc1nnc(-c2cccnc2)n1Cc1ccco1 -2.8%

inhibition, active:
CCCOC(=O)c1[nH]c2c(c1C)C(=O)CC(c1cc(OC)c(OC)c(OC)c1)C2 (stereo unspecified) 61.1%
Cc1oc2nc(SCC(=O)NCc3cccnc3)nc(N)c2c1C 72.8%
Cc1ccccc1OCC(=O)Nc1ccc(N2CCN(C(=O)C(C)C)CC2)c(Cl)c1 52%
COc1ccc(OC)c(Nc2nc(-c3ccc(O)c(O)c3)cs2)c1 74.4%
Cc1ccc(F)cc1NC(=O)Cc1nn(C)c(=O)c2ccccc12 53.5%
C=CCOc1nc2c(c(=O)n(C)c(=O)n2C)n1Cc1ccc(Cl)cc1Cl 63.5%
Cc1ccc(S(=O)(=O)Nc2ccc3ncccc3c2)cc1 56.7%
c1c2c(cc3sc(N4CCCCC4)nc13)OCCO2 75.4%
